Experimental data reported in ChEMBL document CHEMBL2040741, “Hyaladione, an S-methyl cyclohexadiene-dione from Hyalangium minutum” (J Nat Prod, 2012).
≈ marks a conversion by molar mass, not a printed value.

Assays:
Staphylococcus aureus = assay: Antimicrobial activity against methicillin-resistant Staphylococcus aureus after 24 to 48 hrs by serial dilution technique; assay type: functional
Micrococcus luteus = assay: Antimicrobial activity against Micrococcus luteus after 24 to 48 hrs by serial dilution technique; assay type: functional
Escherichia coli = assay: Antimicrobial activity against Escherichia coli after 24 to 48 hrs by serial dilution technique; assay type: functional
[1] = Antimicrobial activity against Nocardia flava after 24 to 48 hrs by serial dilution technique; assay type: functional
[2] = tested on: Chromobacterium violaceum; assay: Antimicrobial activity against Chromobacterium violaceum after 24 to 48 hrs by serial dilution technique; assay type: functional
[3] = tested on: Schizosaccharomyces pombe; assay: Antimicrobial activity against Schizosaccharomyces pombe after 24 to 48 hrs by serial dilution technique; assay type: functional
Summary of the method: (§1)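 MIC by twofold (1:1) serial dilution in 96-well plates. Medium was MYC (1.0% glucose, 1.0% phytone peptone, 50 mM HEPES, pH 7.0), used for yeasts and fungi.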

Wickerhamomyces anomalus = assay: Antimicrobial activity against Pichia anamola after 24 to 48 hrs by serial dilution technique; assay type: functional; summary of the method: as §1
Rhodotorula glutinis = assay: Antimicrobial activity against Rhodotorula glutinis after 24 to 48 hrs by serial dilution technique; assay type: functional; summary of the method: as §1
Candida albicans = assay: Antimicrobial activity against Candida albicans after 24 to 48 hrs by serial dilution technique; assay type: functional; summary of the method: as §1
Mucor hiemalis = assay: Antimicrobial activity against Mucor hiemalis after 24 to 48 hrs by serial dilution technique; assay type: functional; summary of the method: as §1
Pseudomonas aeruginosa = assay: Antimicrobial activity against Pseudomonas aeruginosa after 24 to 48 hrs by serial dilution technique; assay type: functional
HUVEC = assay: Cytotoxicity against human HUVEC cells after 5 days by MTT assay; assay type: cell-based; conditions: 120 h
MCF7 = assay: Cytotoxicity against human MCF7 cells after 5 days by MTT assay; assay type: functional, cell-based; conditions: MCF7, 120 h
L929 = assay: Cytotoxicity against mouse L929 cells after 5 days by MTT assay; assay type: functional, cell-based; conditions: L929, 120 h
[4] = Cytotoxicity against human KB-3-1 cells after 5 days by MTT assay; assay type: functional, cell-based; conditions: KB 3-1, 120 h

Compound	MIC (Staphylococcus aureus) [µg/mL]	MIC (Micrococcus luteus) [µg/mL]	MIC (Escherichia coli) [µg/mL]	MIC [1] [µg/mL]	MIC [2] [µg/mL]	MIC [3] [µg/mL]	MIC (Wickerhamomyces anomalus) [µg/mL]	MIC (Rhodotorula glutinis) [µg/mL]	MIC (Candida albicans) [µg/mL]	MIC (Mucor hiemalis) [µg/mL]	MIC (Wickerhamomyces anomalus; Hansenula anomala) [µg/mL]	MIC (Pseudomonas aeruginosa) [µg/mL]	IC50 (HUVEC) [nM]	IC50 (MCF7) [nM]	IC50 (L929) [nM]	IC50 [4] [nM]
CN(C)[C@@H]1C(O)=C(C(N)=O)C(=O)[C@@]2(O)C(O)=C3C(=O)c4c(O)cccc4[C@@](C)(O)[C@H]3[C@H](O)[C@@H]12.Cl [OXYTETRACYCLINE HYDROCHLORIDE]	0.104	0.104	0.83	1.67	0.21	–	–	–	–	–	–	–	–	–	–	–
NYSTATIN	–	–	–	–	–	1.67	1.67	0.42	1.67	1.67	–	–	–	–	–	–
CSC1=CC(=O)C(N)=C(Cl)C1=O [HYALADIONE]	0.83 (≈ 4.08 µM)	3.3 (≈ 16.2 µM)	33.3 (≈ 164 µM)	3.3 (≈ 16.2 µM)	2.1 (≈ 10.3 µM)	> 33.3	–	1.7 (≈ 8.35 µM)	> 33.3	16.5 (≈ 81 µM)	33.3 (≈ 164 µM)	8.5 (≈ 41.7 µM)	2210	1230	1470	3930
